According to paper PMC6993754 (Pharmacology Research & Perspectives, 2020):

T1: recombinant CYP2J2 (Homo sapiens, UniProt P51589)
T1 sequence (P51589 1-502): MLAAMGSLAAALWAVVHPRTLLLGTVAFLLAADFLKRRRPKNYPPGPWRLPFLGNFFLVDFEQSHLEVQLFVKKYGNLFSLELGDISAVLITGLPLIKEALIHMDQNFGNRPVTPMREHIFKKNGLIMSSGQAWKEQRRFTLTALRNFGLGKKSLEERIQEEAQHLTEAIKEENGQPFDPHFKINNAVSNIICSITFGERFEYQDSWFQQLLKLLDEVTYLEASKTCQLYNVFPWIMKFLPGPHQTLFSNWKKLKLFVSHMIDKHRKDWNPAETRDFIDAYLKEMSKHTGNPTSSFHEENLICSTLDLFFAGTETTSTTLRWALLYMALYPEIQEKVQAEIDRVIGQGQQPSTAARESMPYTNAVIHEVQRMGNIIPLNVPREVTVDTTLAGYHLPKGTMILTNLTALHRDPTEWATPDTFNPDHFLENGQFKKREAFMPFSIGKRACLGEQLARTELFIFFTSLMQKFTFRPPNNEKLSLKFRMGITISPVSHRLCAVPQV

B1: recombinant CYP2J2 (Homo sapiens) (protein)
chain: MLAAMGSLAAALWAVVHPRTLLLGTVAFLLAADFLKRRRPKNYPPGPWRLPFLGNFFLVDFEQSHLEVQLFVKKYGNLFSLELGDISAVLITGLPLIKEALIHMDQNFGNRPVTPMREHIFKKNGLIMSSGQAWKEQRRFTLTALRNFGLGKKSLEERIQEEAQHLTEAIKEENGQPFDPHFKINNAVSNIICSITFGERFEYQDSWFQQLLKLLDEVTYLEASKTCQLYNVFPWIMKFLPGPHQTLFSNWKKLKLFVSHMIDKHRKDWNPAETRDFIDAYLKEMSKHTGNPTSSFHEENLICSTLDLFFAGTETTSTTLRWALLYMALYPEIQEKVQAEIDRVIGQGQQPSTAARESMPYTNAVIHEVQRMGNIIPLNVPREVTVDTTLAGYHLPKGTMILTNLTALHRDPTEWATPDTFNPDHFLENGQFKKREAFMPFSIGKRACLGEQLARTELFIFFTSLMQKFTFRPPNNEKLSLKFRMGITISPVSHRLCAVPQV

Tests used:
[1] = test system: human brain microsomes (HBMs); assay: Screening of STS‐135 oxidative metabolism with HBMs; assay type: in vitro ADME; conditions: STS‐135 50 µmol/L
In short: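 Pooled 50-donor human brain microsomes with test compound (50 µmol/L, 2% DMSO) in 0.1 mol/L KPO₄, pH 7.4. Stopped with equal-volume ethanol, centrifuged; UPLC-UV at 300 nm for M21/M25. No-substrate, no-protein and no-NADPH controls; triplicate; nmol/mg protein/min.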

[2] = Time‐dependent metabolism of STS‐135 in genotyped HLMs CYP3A5*1/*1; assay type: in vitro ADME; conditions: human, genotyped CYP3A5*1/*1 human liver microsomes, pH 7.4
In short: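 CYP3A5-genotyped human liver microsomes (*1/*1 or *3/*3) incubated with test compound in 0.1 mol/L KPO₄, pH 7.4, with NADPH-regenerating system at 37°C. Sampled at 0, 10, 20, 30, 45, 60, 90 and 120 min, ethanol-stopped, centrifuged and analysed by UPLC-UV (300 nm) for parent depletion. Half-life determined directly by linear regression; triplicate reactions.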

[3] = target: T1, recombinant CYP2J2
[4] = test system: human hepatocytes; conditions: oxidation, hydrolysis, and glucuronidation; cited from earlier work
[5] = test system: CB1 receptor; conditions: cited from earlier work
[6] = test system: CB2 receptor; conditions: cited from earlier work
[7] = substrate: O=C(NC12CC3CC(CC(C3)C1)C2)c1cn(CCCCCF)c2ccccc12; assay: not read; conditions: 37.0 °C

| Molecule | Specific activity, formation of M21 [1] | Specific activity, formation of M25 [1] | half-life [2] | K m, production of M25 (Figure 6 legend) [3] | Number of metabolites formed [4] | Agonist activity at CB1 receptor [5] | Agonist activity at CB2 receptor [6] | Km [7] | Vmax [7] |
| --- | --- | --- | --- | --- | --- | --- | --- | --- | --- |
| O=C(NC12CC3CC(CC(C3)C1)C2)c1cn(CCCCCF)c2ccccc12 [STS‐135, N‐(adamantan‐1‐yl)‐1‐(5‐fluoropentyl)‐1H‐indole‐3‐carboxamide] | no detectable metabolites | no detectable metabolites | 21.1 min | 11.2389 ± 1.733 | 29 metabolites | potent agonist | potent agonist |  |  |
| B1 |  |  |  |  |  |  |  | 11.2 ± 1.7 µM | 17.2 ± 0.5 pmol/min/mg protein |
